This is an account of results in ChEMBL document CHEMBL3259745, “Identification of trisubstituted-pyrazol carboxamide analogs as novel and potent antagonists of farnesoid X receptor” (Bioorg Med Chem, 2014).

Data set [1] concerns the target T1, Bile acid receptor (Homo sapiens) (UniProt Q96RI1).
T1 sequence (whole entry): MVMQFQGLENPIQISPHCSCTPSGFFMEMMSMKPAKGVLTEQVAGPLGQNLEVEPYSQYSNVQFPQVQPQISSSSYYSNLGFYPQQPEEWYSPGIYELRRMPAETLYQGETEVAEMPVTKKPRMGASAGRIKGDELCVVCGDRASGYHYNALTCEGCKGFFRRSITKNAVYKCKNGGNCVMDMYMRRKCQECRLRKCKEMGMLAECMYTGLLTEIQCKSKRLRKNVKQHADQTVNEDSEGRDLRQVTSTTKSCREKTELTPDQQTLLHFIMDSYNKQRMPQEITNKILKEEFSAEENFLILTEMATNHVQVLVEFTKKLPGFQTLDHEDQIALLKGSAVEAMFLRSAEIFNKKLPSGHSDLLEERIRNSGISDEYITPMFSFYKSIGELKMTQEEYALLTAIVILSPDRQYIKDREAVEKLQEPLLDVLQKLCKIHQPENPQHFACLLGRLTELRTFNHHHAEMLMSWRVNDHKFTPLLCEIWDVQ
Kind of data set: Agonist activity at human FXR.

The target in data set [2] is T1, Bile acid receptor (Homo sapiens). The experiment in a line: Antagonist activity at human GST-tagged FXR at […] nM after 20 mins by TR-FRET assay relative to control.
The nature of data set [3]: Cytotoxicity against HEK293T cells expressing FXR and beta-lactamase genes assessed as inhibition of cell viability at 40 uM after 16 hrs by CellTiter-Glo luminescent assay relative to control. It is filed as cell-based, HEK-293T. The settings on record: human, read-out: INH. Put shortly: (§1)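 Viability run alongside the agonist assay in the same GeneBLAzer FXR HEK 293T cells: 20,000 cells/well in phenol red-free DMEM with 2% charcoal/dextran-treated FBS, 0.5% DMSO, 16 h at 37°C. Cooled 20 min, then CellTiter-Glo added for 20 min in dark; luminescence read.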
(In general: ATP-based viability assays read luminescence as a measure of living cells.)

For data set [4], the target named is T1, Bile acid receptor (Homo sapiens). Kind of data set: Inhibition of GW4064-induced transactivation of FXR (unknown origin) expressed in HEK293T cells at 40 uM after 16 hrs by beta-lactamase reporter gene assay relative to control. It is filed as cell-based. The following applies: HEK-293T. In general terms: In a reporter assay the amount or activity of a reporter protein is the signal.

Data set [5] has the same target. Kind of data set: Antagonist activity at human GST-tagged FXR at 1.48 uM after 20 mins by TR-FRET assay relative to control.
For data set [6] the target is unchanged. Kind of data set: Agonist activity at FXR (unknown origin) expressed in HEK293T cells after 16 hrs by beta-lactamase reporter gene assay relative to control. It counts as cell-based. The following applies: HEK-293T.
Data set [7] has the same target. Kind of data set: Inhibition of GW4064-induced transactivation of FXR (unknown origin) expressed in HEK293T cells at 1 uM after 16 hrs by beta-lactamase reporter gene assay relative to control. The following applies: HEK-293T. It counts as cell-based.
Data set [8] has the same target. Kind of data set: Antagonist activity at human GST-tagged FXR at 13.3 uM after 20 mins by TR-FRET assay relative to control. For orientation: Time-resolved FRET reads energy transfer from a long-lived donor to a nearby acceptor.
Data set [9] can be described thus: Cytotoxicity against HEK293T cells expressing FXR and beta-lactamase genes assessed as inhibition of cell viability at 4.4 uM after 16 hrs by CellTiter-Glo luminescent assay relative to control. The following applies: human, read-out: INH. It counts as cell-based, HEK-293T. In short, it runs like this:
as §1

Data set [10] has as its target T1, Bile acid receptor (Homo sapiens). The experiment in a line: Antagonist activity at human GST-tagged FXR at 4.4 uM after 20 mins by TR-FRET assay relative to control.
The target is the same in data set [11]. The experiment in a line: Antagonist activity at human GST-tagged FXR at 1.5 uM after 20 mins by TR-FRET assay relative to control.
Data set [12] shares this target. Kind of data set: Ratio of E16 IC50 to compound IC50 for human GST-tagged FXR after 20 mins by TR-FRET assay.
For data set [13] the target is unchanged. Kind of data set: Ratio of E16 IC50 to compound IC50 for transactivation of FXR (unknown origin) expressed in HEK293T cells after 16 hrs by beta-lactamase reporter gene assay. It is filed as cell-based. The settings on record: HEK-293T.
The target is the same in data set [14]. The experiment in a line: Antagonist activity at human GST-tagged FXR at 164 nM after 20 mins by TR-FRET assay relative to control.
Data set [15] in a line: Cytotoxicity against HEK293T cells expressing FXR and beta-lactamase genes assessed as inhibition of cell viability at 13.3 uM after 16 hrs by CellTiter-Glo luminescent assay relative to control. It counts as cell-based, HEK-293T. The settings on record: human, read-out: INH. Put shortly:
as §1

The target of data set [16] is T1, Bile acid receptor (Homo sapiens). The experiment in a line: Inhibition of GW4064-induced transactivation of FXR (unknown origin) expressed in HEK293T cells at 20 uM after 16 hrs by beta-lactamase reporter gene assay relative to control. It is filed as cell-based. The settings on record: HEK-293T.
The target of data set [17] is T2, Bile acid receptor (Homo sapiens, UniProt Q96RI1).
T2 sequence (Q96RI1 whole entry): T1 sequence (whole entry)
Kind of data set: Inhibition of GW4064-induced transactivation of FXR (unknown origin) expressed in HEK293T cells after 16 hrs by beta-lactamase reporter gene assay. It counts as cell-based, HEK-293T.

The target of data set [18] is T2, Bile acid receptor. The experiment in a line: Antagonist activity at human GST-tagged FXR after 20 mins by TR-FRET assay.
Data set [19] concerns the target T1, Bile acid receptor (Homo sapiens). The following applies: 4.44 uM.
The target is the same in data set [20]. Kind of data set: Antagonist activity at human GST-tagged FXR at 40 uM after 20 mins by TR-FRET assay relative to control.

Calls of active or inactive are those of the source. No cut-off for these calls is given here.

As usually defined, the inhibition is the drop in the measured response relative to a control, in per cent. Consider `O=C(Nc1ccc(S(=O)(=O)N2CCOCC2)cc1)c1cn(-c2ccccc2)nc1-c1ccc(Cl)cc1`, for which, in data set [1], the result was inactive. Besides, the inhibition stood at 17.8% in data set [2] and 20.6% in [4]. In [3], the cytotoxicity at 16 h, 40 µM was less than 5%.
Turning to `COc1cccc(Cn2cc(CNc3ccc(C)c(S(=O)(=O)N4CCOCC4)c3)c(-c3cccc(OC)c3)n2)c1`, the inhibition in [5] was 39.8%; in data set [4] it was 3.1%. For the same compound, in data set [6], the result was inactive. Besides, in data set [3], the cytotoxicity at 16 h, 40 µM was less than 5%. For the same compound, the inhibition result in data set [7] is “inactive”.
With `COc1cccc(-c2nn(C(C)C)cc2C(=O)Nc2ccc(C)c(S(=O)(=O)N3CCOCC3)c2)c1`, in data set [6], the outcome was inactive. Besides, the figures for the inhibition in data set [4] and in data set [8] were 97.8% and 150%, respectively. The cytotoxicity at 16 h, 4.4 µM in data set [9] amounted to 10.8%.
For `COc1ccc(-c2nn(-c3ccccc3)cc2C(=O)Nc2cc(S(=O)(=O)N3CCOCC3)ccc2N2CCOCC2)cc1`, in data set [1], the result was inactive. The results for the inhibition in data set [2] and in [4] were 11.6% and 27%, respectively. The cytotoxicity at 16 h, 40 µM in data set [3] is less than 5%.
On to `COc1cccc(Cn2cc(CNc3ccc(C)c(S(=O)(=O)N4CCOCC4)c3)c(C(C)C)n2)c1`, for which the result in data set [6] was inactive. Further, in data set [3], the cytotoxicity at 16 h, 40 µM is 13.9%. Also, the inhibition in data set [4] came out at 64.8%; in [10] it was 72.5%. Also, the inhibition entry in [7] is “inactive”.
For the compound `Cc1ccc(-c2nn(CC3CC3)cc2C(=O)Nc2ccc(C)c(S(=O)(=O)N3CCOCC3)c2)cc1`, in data set [6], the outcome was inactive. The cytotoxicity at 16 h, 40 µM in [3] is less than 5%. For the same compound, the inhibition in data set [4] came to 100%; in data set [11] it was 105%.
`O=C(Nc1cccc(S(=O)(=O)N2CCOCC2)c1)c1cn(-c2ccccc2)nc1-c1ccc(Cl)cc1`: the result in data set [1] was inactive. In addition, the inhibition was found to be 36.9% in data set [2] and 38.8% in data set [4]. Also, the cytotoxicity at 16 h, 40 µM in data set [3] was less than 5%.
On to `COc1cccc(Cn2cc(C(=O)Nc3ccc(C)c(S(=O)(=O)N4CCOCC4)c3)c(-c3ccc(C)cc3)n2)c1`, for which the Ratio IC50 was 5.26 in data set [12] and 4.59 in data set [13]. In data set [6], the result was inactive. Further, the figures for the inhibition in [14] and in data set [4] were 130% and 98.9%, respectively. Also, the cytotoxicity at 16 h, 40 µM in data set [3] was less than 5%.
`Cc1ccc(-c2nn(Cc3ccc4ccccc4c3)cc2C(=O)Nc2ccc(C)c(S(=O)(=O)N3CCOCC3)c2)cc1`: the result in data set [6] was inactive. The inhibition is 97.8% in data set [14] and 84.4% in [4]. Moreover, in data set [9], the cytotoxicity at 16 h, 4.4 µM amounted to 7.9%.
With `Cc1ccc(-c2nn(-c3nc4ccccc4s3)cc2C(=O)Nc2ccc(C)c(S(=O)(=O)N3CCOCC3)c2)cc1`, the Ratio IC50 in [12] was found to be 3. For the same compound, in data set [6], the result was inactive. For the same compound, the cytotoxicity at 16 h, 13.3 µM in data set [15] was 11.5%. Moreover, the results for the inhibition in data set [14] and in data set [4] were 102% and 79.1%, respectively.
On to `COc1cccc(Cn2cc(C(=O)Nc3ccc(C)c(S(=O)(=O)N4CCOCC4)c3)c(C(C)C)n2)c1`, for which the result in data set [6] was inactive. Moreover, in data set [3], the cytotoxicity at 16 h, 40 µM is less than 5%. In addition, the inhibition in [4] amounted to 99.2%; in [10] it was 101%.
With `CCN(CC)S(=O)(=O)c1cc(NC(=O)c2cnn(-c3cccnc3)c2)ccc1C`, the inhibition in data set [5] was 23%; in data set [4], 24%. For the same compound, the outcome in data set [1] was inactive. The cytotoxicity at 16 h, 40 µM in [3] is 10.3%.
As to `CCCCn1cc(C(=O)Nc2ccc(C)c(S(=O)(=O)N3CCOCC3)c2)c(-c2ccc(C)cc2)n1`, the outcome in [6] was inactive. For the same compound, the inhibition is 97.9% in data set [16] and 130% in data set [11]. Besides, the cytotoxicity at 16 h, 4.4 µM in data set [9] was 10.3%.
In general, IC50 refers to the concentration at which inhibition is half-maximal. For `O=C(Nc1cccc(S(=O)(=O)N2CCOCC2)c1)c1cn(-c2ccccc2)nc1-c1cccnc1`, the result in [1] was inactive. Also, the IC50 against Bile acid receptor [17] is 10.8 µM; at Bile acid receptor [18], 1.3 µM. For the same compound, the cytotoxicity at 16 h, 40 µM in [3] is less than 5%. For the same compound, the inhibition in [4] is 82.3%; in [19], 90.4%.
On to `COc1cccc(Cn2cc(C(=O)N(C)c3ccc(C)c(S(=O)(=O)N4CCOCC4)c3)c(C(C)C)n2)c1`, for which the outcome in [6] was inactive. In addition, the figures for the inhibition in data set [20] and in [16] were 80.3% and 2.4%, respectively. Further, in data set [3], the cytotoxicity at 16 h, 40 µM turned out to be 13.5%. For the same compound, in [7], the inhibition result is “inactive”.
